Data on 14 molecules can be found in ChEMBL document CHEMBL1153179, “Optimization of orally bioavailable alkyl amine renin inhibitors” (Bioorg Med Chem Lett, 2010).

Molecules are shown by their SMILES. The source made the active and inactive calls. The rule behind the calls is not given here.

The target of series [1] is T1, Renin (Homo sapiens, UniProt P00797).
T1 sequence (P00797 whole entry): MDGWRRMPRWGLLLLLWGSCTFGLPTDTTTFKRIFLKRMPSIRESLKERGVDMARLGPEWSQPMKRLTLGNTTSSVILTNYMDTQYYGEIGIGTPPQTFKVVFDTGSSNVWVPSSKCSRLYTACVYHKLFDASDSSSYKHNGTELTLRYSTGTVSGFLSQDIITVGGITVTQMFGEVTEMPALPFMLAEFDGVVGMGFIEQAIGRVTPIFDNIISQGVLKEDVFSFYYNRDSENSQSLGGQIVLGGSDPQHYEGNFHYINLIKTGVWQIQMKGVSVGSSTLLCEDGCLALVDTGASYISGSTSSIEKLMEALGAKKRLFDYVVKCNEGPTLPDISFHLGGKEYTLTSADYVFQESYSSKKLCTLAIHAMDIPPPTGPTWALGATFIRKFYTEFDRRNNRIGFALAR
As to the kind of experiment: Inhibition of human recombinant renin assessed as decrease in plasma renin activity by competitive radioimmunoassay in presence of human plasma.

The target in series [2] is T1, Renin. As to the kind of experiment: Inhibition of trypsin-activated human recombinant renin.
Series [3] is described as follows: Clearance in rat at 2 mg/kg, iv. Also on record: dose 2 mg/kg, route intravenous. It counts as ADME, organism-based. The note with it: in vivo.
Series [4] is described as follows: AUC (0 to t) in rat at 10 mg/kg, po. It counts as ADME, organism-based, Plasma. The note with it: plasma. Set-up: dose 10 mg/kg, route oral.
Series [5] in a line: Selectivity for human recombinant renin over beta-secretase.
The nature of series [6]: Cmax in cynomolgus monkey at 1 mg/kg, po. It counts as ADME, organism-based, Macaca fascicularis. Set-up: dose 1 mg/kg, route oral. Conditions: in vivo.
Series [7] can be described thus: Clearance in cynomolgus monkey at 1 mg/kg, iv. It counts as ADME, organism-based, Macaca fascicularis. Also on record: dose 1 mg/kg, route intravenous. Conditions: in vivo.
The nature of series [8]: Half life in human liver microsomes. It counts as ADME, Microsome. Background: Liver microsomes are vesicles of endoplasmic reticulum, rich in cytochrome P450 enzymes.
Series [9] can be described thus: Cmax in rat at 10 mg/kg, po. The format is ADME, organism-based. Also on record: dose 10 mg/kg, route oral. Conditions: in vivo.
The nature of series [10]: Selectivity for human recombinant renin over cathepsin E.
Series [11] in a line: Oral bioavailability in rat at 10 mg/kg. Conditions: in vivo. The format is ADME, organism-based.
The nature of series [12]: Half life in cynomolgus monkey at 1 mg/kg, po. Set-up: dose 1 mg/kg, route oral. The note with it: in vivo. The format is ADME, organism-based, Macaca fascicularis.
The nature of series [13]: Selectivity for human recombinant renin over cathepsin D.
Series [14] in a line: Tmax in cynomolgus monkey at 1 mg/kg, po. Also on record: dose 1 mg/kg, route oral. The format is ADME, organism-based, Macaca fascicularis. The note with it: in vivo.
Series [15] can be described thus: Half life in rat at 10 mg/kg, po. It counts as ADME, organism-based. The note with it: in vivo. Set-up: dose 10 mg/kg, route oral.
Series [16] is described as follows: Tmax in rat at 10 mg/kg, po. Conditions: in vivo. The format is ADME, organism-based. Set-up: dose 10 mg/kg, route oral.
The test system of series [17] is Rattus norvegicus. Put plainly: Reduction in mean blood pressure in double transgenic rat model of hypertension at 10 mg/kg, po after >20 hrs. The format is functional, organism-based. Also on record: dose 10 mg/kg. The procedure, abridged:
(§1)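 Double transgenic rats expressing human renin and human angiotensinogen (dTGR) given a single 10 mg/kg oral dose; mean arterial pressure followed over 24 h against vehicle-treated animals, with statistical significance assessed.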

Series [18] in a line: AUC (0 to t) in cynomolgus monkey at 1 mg/kg, po. It counts as ADME, organism-based, Macaca fascicularis. Also on record: dose 1 mg/kg, route oral. Conditions: plasma.
Series [19] is described as follows: Volume of distribution at steady state in rat at 10 mg/kg, po or 2 mg/kg, iv. It counts as ADME, organism-based. The note with it: in vivo, read-out: Vdss.
A short description of series [20]: Volume of distribution at steady state in cynomolgus monkey at 1 mg/kg, iv or 1 mg/kg, po. It counts as ADME, organism-based, Macaca fascicularis. Conditions: in vivo, read-out: Vdss.
The nature of series [21]: Oral bioavailability in cynomolgus monkey at 1 mg/kg. It counts as ADME, organism-based, Macaca fascicularis. The note with it: in vivo. The method, boiled down:
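Cynomolgus monkeys were dosed with the fumarate salt orally at 1 mg/kg and intravenously at 1 mg/kg. Oral bioavailability (F, %) was reported alongside oral Cmax, tmax, AUC(0-t), oral t1/2, IV clearance and Vss.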

In series [22] the test system is Rattus norvegicus. As to the kind of experiment: Reduction in mean blood pressure in double transgenic rat model of hypertension at 10 mg/kg, po after 24 hrs. Set-up: dose 10 mg/kg. It counts as functional, organism-based. The method, boiled down: as §1
A short description of series [23]: AUC (0 to t) in cynomolgus monkey at 2 mg/kg, po. The note with it: plasma. It counts as ADME, organism-based, Macaca fascicularis. Also on record: dose 2 mg/kg, route oral.
Series [24] can be described thus: Oral bioavailability in cynomolgus monkey at 2 mg/kg. It counts as ADME, organism-based, Macaca fascicularis. Conditions: in vivo.
Series [25] can be described thus: Half life in cynomolgus monkey at 2 mg/kg, po. Conditions: in vivo. Also on record: dose 2 mg/kg, route oral. The format is ADME, organism-based, Macaca fascicularis.
Series [26] can be described thus: Tmax in cynomolgus monkey at 2 mg/kg, po. Conditions: in vivo. The format is ADME, organism-based, Macaca fascicularis. Also on record: dose 2 mg/kg, route oral.
The nature of series [27]: Cmax in cynomolgus monkey at 2 mg/kg, po. Conditions: in vivo. It counts as ADME, organism-based, Macaca fascicularis. Also on record: dose 2 mg/kg, route oral.

In general, IC50 refers to the concentration at which inhibition is half-maximal. Consider `CNC[C@H](CC1CCCCC1)NC(=O)N1CCC[C@@H]([C@@H](OCCNC(=O)OC)c2ccc(F)c(F)c2)C1`, for which the half-maximal inhibitory concentration (IC50) came out at 16.6 nM in series [1] and 2.5 nM in [2].

As for `CNC[C@H](CC1CCCCC1)NC(=O)N1CCC[C@@H]([C@@H](OCCNC(=O)OC)c2cc(F)ccc2F)C1`, the figures for the IC50 in series [1] and in series [2] were 2.7 nM and 0.62 nM, respectively.

What is called clearance is the rate of elimination divided by the concentration. The term AUC(0-t) denotes exposure summed from dosing to a finite time, without extrapolation to infinity. A word on the Cmax: it is the maximum level reached in the sampled fluid or tissue. As usually defined, the half-life is how long it takes for the measured level to halve. The term bioavailability denotes dose-corrected exposure relative to a reference, in per cent. As a reminder, the Tmax is the time from dosing to the highest level. On to `CNC[C@H](CC1CCCCC1)NC(=O)N1CCC[C@@H]([C@@H](OCCNC(=O)OC)c2cccc(Cl)c2)C1`, for which the values for the clearance in [3] and in [7] were 36 mL/min/kg and 11.7 mL/min/kg, respectively. Also, the AUC(0-t) in [4] is 301 ng·h/mL; in [18], 130 ng·h/mL. The Selectivity ratio in series [5], in series [10] and in series [13] was > 1000 each time. Moreover, the values for the highest concentration (Cmax) in [6] and in series [9] were 33.3 ng/mL and 94 ng/mL, respectively. Further, the half-life in series [8] is > 0.5 h; in series [12], 29.2 h; in series [15] it was 9.7 h. For the same molecule, the values for the 50% inhibitory concentration (IC50) in [1] and in [2] were 0.82 nM and 0.48 nM, respectively. The bioavailability in series [11] worked out at 9.4%; in [21], 9.9%. Further, the time of peak concentration (Tmax) in series [14] amounted to 1 h; in series [16] it was 3 h. For the same molecule, the result in [17] was Active. The Vd in series [19] is 19 L/kg; in [20] it was 9.8 L/kg.

On to `CNC[C@H](CC1CCCCC1)NC(=O)N1CCC[C@@H]([C@@H](OCCNC(=O)OC)c2cc(Cl)ccc2F)C1`, for which the values for the IC50 in series [1] and in series [2] were 2.1 nM and 0.62 nM, respectively.

With `COC(=O)NCCO[C@@H](c1cccc(Cl)c1)[C@@H]1CCCN(C(=O)N[C@H](CN)CC2CCCCC2)C1`, the clearance in series [3] was 53 mL/min/kg. In addition, the AUC(0-t) in series [4] was determined as 201 ng·h/mL. This molecule came in with a Cmax in series [9] of 63 ng/mL. In addition, the IC50 stood at 2.6 nM in series [1] and 0.48 nM in series [2]. In addition, in [11], the bioavailability is 7.2%. The molecule also gave a half-life in [15] of 7.8 h. The time to peak (Tmax) in [16] was 4 h. For the same molecule, the Vd in [19] came out at 51 L/kg.

As to `CNC[C@H](CC1CCCCC1)NC(=O)N1CCC[C@@H]([C@@H](OCCNC(=O)OC)c2cccc(C)c2)C1`, the IC50 came to 4 nM in [1] and 0.47 nM in series [2].

Regarding `CNC[C@H](CC1CCCCC1)NC(=O)N1CCC[C@@H]([C@@](O)(CCCNS(C)(=O)=O)c2cccc(Cl)c2)C1`, in series [2], the IC50 is 177 nM.

Regarding `COCCCOc1cc(C[C@@H](C[C@H](N)[C@@H](O)C[C@H](C(=O)NCC(C)(C)C(N)=O)C(C)C)C(C)C)ccc1OC`, the outcome in [22] was Active. In addition, the area under the curve AUC(0-t) in series [4] amounted to 21 ng·h/mL; in series [23], 154 ng·h/mL. Further, the clearance in series [7] turned out to be 2.5 mL/min/kg. The molecule also had a bioavailability in series [24] of 1.4%. The half-life in series [25] was 9.8 h; in [15], 13.5 h. Also, the Tmax in [26] worked out at 1.3 h. The highest level in series [27] (Cmax) was 29.5 ng/mL.

Turning to `CNC[C@H](CC1CCCCC1)NC(=O)N1CCC[C@@H]([C@@](O)(CCCNC(=O)OC)c2cccc(Cl)c2)C1`, the clearance in series [3] was 34 mL/min/kg. In series [4], the exposure AUC(0-t) came out at 10 ng·h/mL. For the same molecule, in series [9], the Cmax was 5 ng/mL. The IC50 was determined as 3.7 nM in series [1] and 0.18 nM in [2]. For the same molecule, the bioavailability in series [11] is 0.3%. In series [15], this molecule had a half-life of 1.8 h. The time of peak concentration (Tmax) in series [16] was found to be 0.9 h. The Vd in series [19] amounted to 29 L/kg.

With `CCC(=O)NCCC[C@@](O)(c1cccc(Cl)c1)[C@@H]1CCCN(C(=O)N[C@H](CNC)CC2CCCCC2)C1`, the IC50 stood at 21 nM in series [1] and 1.5 nM in series [2].

For the molecule `CNC[C@H](CC1CCCCC1)NC(=O)N1CCC[C@@H]([C@@](O)(CCCNC(=O)C2CC2)c2cccc(Cl)c2)C1`, the IC50 in [1] was 79 nM; in [2], 17 nM.

Take `CNC[C@H](CC1CCCCC1)NC(=O)N1CCC[C@@H]([C@@](O)(CCCNC(N)=O)c2cccc(Cl)c2)C1`: the IC50 in [1] turned out to be 200 nM; in series [2], 31 nM.

Molecule `CCOCCCO[C@@H](c1ccccc1)[C@@H]1CCCN(C(=O)N[C@H](CNC)CC2CCCCC2)C1` yielded an AUC(0-t) in series [4] of 832 ng·h/mL. Moreover, in [15], the half-life is 5.9 h.

As for `CNC[C@H](CC1CCCCC1)NC(=O)N1CCC[C@@H]([C@@H](OCCNC(=O)OC)c2cc(F)cc(F)c2)C1`, the IC50 stood at 1.2 nM in series [1] and 0.23 nM in series [2].
